LMP1 NFkB inh – Epstein-Barr LMP1 NF-kappaB reporter inhibition. 350,000 compounds, 0.69% hits. LMP1-induced NF-kappaB luciferase reporter cells, luminescence. inhibition, % at 12.5 µM. AID 504558; in the data active = inhibition above about 41%;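 also: 0% = neutral control wells and 100% = reference inhibitor control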
HIF act – HIF pathway transcriptional activation | U2OS HRE-luciferase reporter, luminescence; normalized: DMSO 0%, desferrioxamine 100% | activation, % at 7.5 µM (by protocol) | 300,000 compounds, 0.32% hits;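 active = mean activation of at least 10% of the iron chelator positive control signal, with at least half of replicates also reaching 10%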
TROY signal inh – inhibitors of TROY-dependent NF-kB signaling; inhibition, % at 10 µM; AID 1347056; 360,000 compounds, 0.98% hits; Q293 LMP1-TROYcd NF-kB luciferase reporter, 4 h;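 active = compounds whose plate-normalised and pattern-corrected inhibition of the luciferase reporter signal at the single screening dose is 50% or more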
NR2E3 ag-1 – activates human NR2E3 receptor | Q9Y5X4 | CHO-S Gal4-NCOR/VP16-NR2E3 two-hybrid, luciferase | inhibition of corepressor binding, % at 3.98 µM | 360,000 compounds, 0.35% hits;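 active = inhibition above the mean of all tested compounds plus 3 SD, cut at about 70% in these data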;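 also: 0% = DMSO with NR2E3 transfected cells and 100% = cells lacking NR2E3 construct; higher means lower luciferase signal from less NR2E3 corepressor binding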
Target sequence (Q9Y5X4 whole entry, looked up, the tested form may be a part): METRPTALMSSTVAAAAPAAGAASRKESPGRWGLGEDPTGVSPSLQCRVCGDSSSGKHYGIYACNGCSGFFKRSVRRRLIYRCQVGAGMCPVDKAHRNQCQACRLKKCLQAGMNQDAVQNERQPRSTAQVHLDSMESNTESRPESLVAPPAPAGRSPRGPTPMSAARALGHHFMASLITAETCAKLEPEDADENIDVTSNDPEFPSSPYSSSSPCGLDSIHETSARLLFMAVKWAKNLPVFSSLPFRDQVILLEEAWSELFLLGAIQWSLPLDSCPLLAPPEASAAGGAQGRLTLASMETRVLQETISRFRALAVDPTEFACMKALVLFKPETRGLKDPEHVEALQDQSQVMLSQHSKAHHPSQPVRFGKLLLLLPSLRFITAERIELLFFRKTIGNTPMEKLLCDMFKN
NR2E3 ag-2 – NR2E3 (human) agonism; Q9Y5X4; GST-NR2E3/biotin-RetCOR TR-FRET, 1536-well; inhibition of corepressor binding, % at 4.78 µM; 320,000 compounds, 0.12% hits;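 active = percent inhibition above the cutoff of mean plus 3 SD of all tested compounds, set per screening campaign, cut at about 20% in these data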;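 also: 0% = DMSO wells and 100% = biotin wells as full block of FRET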
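Format: 1536-well format; test system: GST-NR2E3 and biotin-RetCOR proteins; read-out basis: percent inhibition of TR-FRET ratio; timing: 5 h incubation at 4 °C; detection: time-resolved FRET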
* hit, by the source's call. This is a sample that favours compounds with a hit; in the whole collection about 2% have one here.

For CCc1ccc(CN2CCC(Oc3ccc(C(=O)N4CCCC4)cc3)CC2)cc1 the results were LMP1 NFkB inh -4.2, HIF act -0.8, TROY signal inh 7.5, NR2E3 ag-1 7.2 and NR2E3 ag-2 0.5.
O=C(N/N=C/c1cc([N+](=O)[O-])ccc1Cl)c1cc(-c2ccccc2)nc2ccccc12 was read as LMP1 NFkB inh 11.8, HIF act 0.4, TROY signal inh 16.5, NR2E3 ag-1 -42.1 and NR2E3 ag-2 1.9.
For O=C(c1ccco1)N1CCCC(c2nc3c(nnn3Cc3c(Cl)cccc3Cl)c(=O)[nH]2)C1 (configuration not stated) the results were LMP1 NFkB inh -14.4, HIF act 0.2, TROY signal inh 5.8, NR2E3 ag-1 -34.8 and NR2E3 ag-2 1.8.
O=S(=O)(Nc1cccnc1)c1ccc(C2CCCCC2)cc1 was read as LMP1 NFkB inh 17.9, HIF act -0.6, TROY signal inh 11.9, NR2E3 ag-1 91.7* and NR2E3 ag-2 -1.2.
`COCCc1nc2ccc(C(=O)NCc3cccc(-n4cccn4)c3)cc2o1` gave LMP1 NFkB inh -2.1, HIF act -0.9, TROY signal inh -5.3, NR2E3 ag-1 19.2 and NR2E3 ag-2 -1.5.
Screening COc1ccc(CC(=O)N/N=C(\C)c2ccc(Br)s2)cc1 returned LMP1 NFkB inh 4.2, HIF act 0.6, TROY signal inh 0.4, NR2E3 ag-1 -16.0 and NR2E3 ag-2 5.2.
Screening O=C(CN1C(=O)NC2(CCCC2)C1=O)Nc1nc(-c2ccccc2)cs1 returned LMP1 NFkB inh -4.5, HIF act 0.3, TROY signal inh -25.3, NR2E3 ag-1 -10.9 and NR2E3 ag-2 -1.8.
For CC1CCN(C2=NC(=O)/C(=C/c3ccccc3F)S2)CC1 the results were HIF act -0.8, TROY signal inh 78.9*, NR2E3 ag-1 38.9 and NR2E3 ag-2 4.8.
Cc1onc(-c2ccccc2)c1NC(=O)N(Cc1ccccc1)C(C)C was read as LMP1 NFkB inh 1.1, HIF act 55.4*, TROY signal inh 1.9, NR2E3 ag-1 -8.8 and NR2E3 ag-2 -2.0.
`COC(=O)C1CCN(C2CN(Cc3ccc(C)cc3)S(=O)(=O)C2)CC1` (configuration not stated) gave TROY signal inh -0.3 and NR2E3 ag-1 16.7.
`CCCC(=O)NC(c1ccc(Cl)cc1)c1ccc2cccnc2c1O` (configuration not stated) gave LMP1 NFkB inh inconclusive, HIF act 92.2*, TROY signal inh 17.4, NR2E3 ag-1 -1.5 and NR2E3 ag-2 1.0.
`CCCCOc1cccc(C(=O)Nc2ccc(S(=O)(=O)Nc3cc(C)on3)cc2)c1` gave LMP1 NFkB inh -73.9, HIF act -0.1, TROY signal inh -13.4, NR2E3 ag-1 -22.0 and NR2E3 ag-2 7.2.
`Cc1nn(-c2ccccc2)c(N2CCCC2)c1/C=N/NC(=S)Nc1ccccc1F` gave LMP1 NFkB inh -4.3, HIF act 0.9, TROY signal inh 64.5*, NR2E3 ag-1 -74.2 and NR2E3 ag-2 -0.7.
`COCC(C)n1c(C)cc(C(=O)COC(=O)c2cc(=O)[nH]c3ccccc23)c1C` (configuration not stated) gave LMP1 NFkB inh 25.0, TROY signal inh 82.6* and NR2E3 ag-1 38.5.
Screening O=C(Nc1ccc(Oc2ccccc2)cc1)c1ccc2sc([C@H]3C[C@H](O)[C@@H](CO)O3)nc2c1 returned TROY signal inh 51.7* and NR2E3 ag-1 -44.0.
Oc1ccc(CN2CCCCC2)c2cccnc12 was read as LMP1 NFkB inh -1.6, HIF act 1.2, TROY signal inh -16.0, NR2E3 ag-1 -6.8 and NR2E3 ag-2 4.8.
For Cc1ccoc1C(=O)Nc1ccc(CC(=O)O)cc1 the results were LMP1 NFkB inh 44.3*, HIF act -6.5, TROY signal inh 14.3, NR2E3 ag-1 6.6 and NR2E3 ag-2 -0.5.
Screening COc1cc(SC)ccc1C(=O)Nc1ccc(C)cc1C returned LMP1 NFkB inh -47.4, HIF act 10.4*, TROY signal inh -85.2 and NR2E3 ag-2 -3.4.
For Cc1sc2nc(SCc3ccc(C(=O)O)cc3)n(Cc3ccco3)c(=O)c2c1C the results were LMP1 NFkB inh -1.1, HIF act 3.7, TROY signal inh 60.5*, NR2E3 ag-1 -36.1 and NR2E3 ag-2 3.1.
For S=C1SCN(Cc2cccnc2)CN1Cc1cccnc1 the results were LMP1 NFkB inh 20.3, HIF act -1.0, TROY signal inh -10.7, NR2E3 ag-1 -1.2 and NR2E3 ag-2 -3.2.
For C[N+](C)(CCOc1ccccc1)Cc1ccccc1 (tested in a mixture with another compound) the results were LMP1 NFkB inh -7.2, HIF act -0.8, TROY signal inh 71.1*, NR2E3 ag-1 14.2 and NR2E3 ag-2 5.4.
Screening CCOC(=O)CN(C(=O)CSc1nnc(-c2ccncc2)n1CCCN(C)C)c1ccccc1 returned LMP1 NFkB inh -14.3, HIF act -0.2, TROY signal inh -10.8, NR2E3 ag-1 -9.1 and NR2E3 ag-2 -1.0.
Screening COc1cc(SC)ccc1C(=O)Nc1ncc(C)s1 returned LMP1 NFkB inh 74.2*, HIF act -6.8, TROY signal inh 83.1*, NR2E3 ag-1 -48.0 and NR2E3 ag-2 3.0.
COc1ccc(O)c(C(=O)c2cnn(-c3ccccc3)c2)c1 was read as LMP1 NFkB inh -21.6, HIF act 2.4, TROY signal inh -26.5, NR2E3 ag-1 -56.6 and NR2E3 ag-2 2.2.
O=C(Nc1ccc(Cl)cc1)C1C2C=CC3(O2)C1C(=O)N(CCN1CCCCC1)C3C(=O)NC1CCCCC1 (configuration not stated) was read as LMP1 NFkB inh 4.0, HIF act -0.5, TROY signal inh 8.9, NR2E3 ag-1 -9.3 and NR2E3 ag-2 -1.2.
`COc1ccc(CC(=O)Nc2ccc(F)c(F)c2F)cc1S(=O)(=O)N1CCOCC1` gave LMP1 NFkB inh -2.8, TROY signal inh 11.5, NR2E3 ag-1 -22.5 and NR2E3 ag-2 -0.9.
Screening Cc1ccc(Cl)cc1-c1cc(C(=O)NCc2cc(C(F)(F)F)cc(C(F)(F)F)c2)[nH]n1 returned TROY signal inh 42.5 and NR2E3 ag-1 -44.1.
For O=C(/C=C/c1cnc2ccccc2n1)NC12CC3CC(CC(C3)C1)C2 the results were LMP1 NFkB inh -46.4, HIF act 0.9, TROY signal inh 70.5*, NR2E3 ag-1 -121.2 and NR2E3 ag-2 10.3.
COc1ccc(Nc2nnc(-c3ccncc3)s2)cc1Cl was read as LMP1 NFkB inh 4.8, HIF act -0.9, TROY signal inh 51.1*, NR2E3 ag-1 -15.4 and NR2E3 ag-2 -1.8.
Screening CC(=O)Nc1ccc(NC(=O)c2cc(-c3cc(C)cc(C)c3O)n[nH]2)cc1 returned LMP1 NFkB inh -10.1, HIF act -7.1, TROY signal inh 3.8, NR2E3 ag-1 -31.1 and NR2E3 ag-2 -2.0.
Screening COc1ccc(/C=C/c2nc3ccccc3n2C)cc1 returned LMP1 NFkB inh 53.7*, HIF act -6.0, TROY signal inh 47.6, NR2E3 ag-1 -32.6 and NR2E3 ag-2 -3.4.

Screening data deposited in PubChem by several laboratories.
